PglD inh: PglD (C. jejuni) enzyme inhibition. purified PglD enzyme, DTNB colorimetric CoA detection. inhibition, % at 12.5 µM. hit rate 0.098% among 360,000; in the data active means inhibition above about 16%, passing the limit was not always enough
PvdQ inh: blocks Pseudomonas aeruginosa PvdQ acylase activity | purified PvdQ acylase, fluorescence plate reader | hit rate 0.063% among 340,000 | inhibition, % at 10 µM | AID 488965; in the data active means inhibition above about 30%, passing the limit was not always enough
ERp5 inh: ERp5 (human) disulfide isomerase inhibition; ERp5 insulin aggregation, absorbance 650 nm, 90 min; Q15084; inhibition, % at 9.99 µM; hit rate 0.05% among 350,000;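 active means mean replicate inhibition above about 25%, with every replicate also reaching it, limit read from the data, passing the limit was not always enough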
Target sequence (Q15084 whole entry, looked up): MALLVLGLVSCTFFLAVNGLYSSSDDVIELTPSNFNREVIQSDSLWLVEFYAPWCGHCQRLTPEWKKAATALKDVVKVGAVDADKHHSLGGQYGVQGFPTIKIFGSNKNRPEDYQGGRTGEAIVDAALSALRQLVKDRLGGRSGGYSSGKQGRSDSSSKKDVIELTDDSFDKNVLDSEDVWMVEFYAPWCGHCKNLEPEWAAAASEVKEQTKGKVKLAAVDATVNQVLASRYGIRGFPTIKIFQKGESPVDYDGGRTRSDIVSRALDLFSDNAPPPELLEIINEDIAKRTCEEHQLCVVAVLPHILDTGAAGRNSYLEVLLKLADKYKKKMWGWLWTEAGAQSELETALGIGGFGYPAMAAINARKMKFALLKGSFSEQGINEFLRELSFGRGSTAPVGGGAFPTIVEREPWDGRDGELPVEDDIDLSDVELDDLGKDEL
VIM-2 inh: blocks Pseudomonas aeruginosa VIM-2 metallo-beta-lactamase; purified VIM-2, nitrocefin hydrolysis, epi-absorbance fluorescence; inhibition, % at 5.6 µM; hit rate 0.89% among 290,000; AID 1527;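 active means inhibition above the mean of all tested compounds plus 3 SD, cutoff set per screening run, cut at about 7.5% in these data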;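 further: red hydrolysis product quenches plate fluorescence so inhibitors raise well fluorescence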
IMP-1 inh: inhibitors of Pseudomonas aeruginosa IMP-1 metallo-beta-lactamase; hit rate 0.45% among 290,000; inhibition, % at 5.6 µM; purified IMP-1, nitrocefin hydrolysis, epi-absorbance fluorescence;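 active means inhibition above the mean plus 3 SD of all compounds in the same screening run, cut at about 4.5% in these data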
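System: Purified IMP-1 | Read-out basis: Percent enzyme inhibition | Controls: IMP-1 with DMSO as 0%, enzyme-free DMSO as 100% | Replicates: One well per compound | Doses: 5.6 µM nominal single concentration | Detection: Epi-absorbance fluorescence, 480 nm excitation, 530 nm emission | Incubation: 25 °C, 15 min preincubation, 25 min reaction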
PDI inh: blocks human protein disulfide isomerase activity. P07237. PDI insulin aggregation turbidity, A650, 90 min. inhibition, % at 10 µM. hit rate 0.052% among 350,000. AID 588391;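 active means mean inhibition across replicates of 30% or more, whatever share of single replicates reach that level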
Hits are given with their value. Rows were chosen to be rich in hits. Some 1% of all compounds tested hit in one or more screens of this group.

For CN(C)c1cc(-c2ccc(Cl)c(Cl)c2)oc(=O)c1Cl the results were PglD inh inactive, PvdQ inh inactive, ERp5 inh inactive, VIM-2 inh inactive, IMP-1 inh 5.4 and PDI inh inactive.
Screening O=C(Nc1ccc(N2CCOCC2)cc1)c1ccc(Br)o1 returned PglD inh inactive, PvdQ inh inactive, ERp5 inh inactive, VIM-2 inh inactive, IMP-1 inh inactive and PDI inh inactive.
Screening Cc1oc2c(cc(NS(=O)(=O)c3ccc(F)cc3)c3ccccc32)c1C(=O)O returned PglD inh inactive, PvdQ inh inactive, ERp5 inh inactive, VIM-2 inh inactive, IMP-1 inh 5.8 and PDI inh inactive.
Screening C/C=C(\C)C(=O)NCCN1C2=NC[C@H](Cc3ccc(O)cc3)N2C[C@H]1Cc1ccc(O)cc1 returned PglD inh inactive, PvdQ inh inactive, ERp5 inh inactive, VIM-2 inh inactive, IMP-1 inh inactive and PDI inh 45.
For Cc1snc(SCC(=O)c2ccc([N+](=O)[O-])cc2)c1C#N the results were PvdQ inh inactive, ERp5 inh inactive, VIM-2 inh 9.5, IMP-1 inh inactive and PDI inh inactive.
`COc1ccccc1N1CCN(C(=O)C(C)CS(=O)(=O)c2ccc3c(c2)NC(=O)CS3)CC1` (stereo unspecified) gave PglD inh inactive, PvdQ inh inactive, ERp5 inh inactive, VIM-2 inh inactive, IMP-1 inh 11 and PDI inh inactive.
For COc1ccc(Nc2c3c(nc4ccc(C)cc24)CCC3)cc1 the results were PglD inh inactive, PvdQ inh inactive, ERp5 inh inactive, VIM-2 inh 9.1, IMP-1 inh inactive and PDI inh inactive.
`COc1cc(/C=C2/C(=O)NN(c3ccc(Cl)cc3)C2=O)cc(Br)c1O` gave PglD inh inactive, PvdQ inh inactive, ERp5 inh inactive, VIM-2 inh inactive, IMP-1 inh 9.7 and PDI inh inactive.
For CC(=O)N1CCN(c2ccc(S(=O)(=O)NCCN(C(C)C)C(C)C)cc2[N+](=O)[O-])CC1 the results were PvdQ inh inactive, VIM-2 inh inactive, IMP-1 inh inactive and PDI inh inactive.
`O=C(CCc1nc2ccccc2s1)N1CCN(S(=O)(=O)c2cccs2)CC1` gave PglD inh inactive, PvdQ inh inactive, VIM-2 inh inactive, IMP-1 inh inactive and PDI inh inactive.
For CCOCC(=O)Nc1nc2ccc(C)cc2s1 the results were PglD inh inactive, PvdQ inh 32, VIM-2 inh inactive, IMP-1 inh inactive and PDI inh inactive.
Screening O=C(O)c1cccc(-c2ccc(/C=N/n3cnnc3)o2)c1 returned PglD inh inactive, PvdQ inh inactive, ERp5 inh inactive, VIM-2 inh 11, IMP-1 inh inactive and PDI inh inactive.
`C[C@@H]1CN([C@@H](C)CO)C(=O)c2cc(C#CC3CCCCC3)cnc2O[C@H]1CN(C)Cc1ccncc1` gave PglD inh inactive and ERp5 inh inactive.
For Oc1c(Br)cc(Br)cc1CNc1cccc2cccnc12 the results were PglD inh inactive, PvdQ inh inactive, ERp5 inh inactive, VIM-2 inh inactive, IMP-1 inh 16 and PDI inh inactive.
`Cc1noc(C)c1S(=O)(=O)Nc1cccc2c1O[C@H](CN(C)Cc1ccc3c(c1)OCO3)[C@H](C)CN([C@H](C)CO)C2=O` gave PglD inh inactive and ERp5 inh inactive.
N#C[C@@H]1[C@@H](c2ccccc2C2=CCCCC2)[C@@H](CO)N1C(=O)CN1CCOCC1 was read as ERp5 inh inactive.
`COc1ccccc1Nc1nc(-c2sc(N)nc2C)cs1` gave PglD inh inactive, PvdQ inh inactive, ERp5 inh inactive, VIM-2 inh inactive, IMP-1 inh inactive and PDI inh inactive.
Screening CCOC(=O)C1=C(C)Nc2sc(C(=O)c3ccc(C)cc3)c(N)c2C1c1ccc(C(=O)OC)cc1 (stereo unspecified) returned PglD inh inactive, PvdQ inh inactive, ERp5 inh inactive, VIM-2 inh 7.8, IMP-1 inh inactive and PDI inh inactive.
For Cc1ccc(C(=O)NCc2ccc3c(c2)OCO3)cc1 the results were PglD inh inactive, PvdQ inh inactive, ERp5 inh inactive, VIM-2 inh inactive, IMP-1 inh inactive and PDI inh inactive.
For C[C@@H]1CCCCO[C@H](CN(C)C(=O)CCCN(C)C)[C@H](C)CN([C@@H](C)CO)C(=O)c2cc(NC(=O)NC3CCCCC3)ccc2O1 the results were PglD inh inactive and ERp5 inh inactive.

Screens (PubChem BioAssay)
